{"source": "paper PMC5148661", "about": "(ACS infectious diseases, 2016)", "key": {"[1]": {"target": "CYP2C9 (Homo sapiens, UniProt P11712)", "sequence (P11712 whole entry, canonical isoform)": "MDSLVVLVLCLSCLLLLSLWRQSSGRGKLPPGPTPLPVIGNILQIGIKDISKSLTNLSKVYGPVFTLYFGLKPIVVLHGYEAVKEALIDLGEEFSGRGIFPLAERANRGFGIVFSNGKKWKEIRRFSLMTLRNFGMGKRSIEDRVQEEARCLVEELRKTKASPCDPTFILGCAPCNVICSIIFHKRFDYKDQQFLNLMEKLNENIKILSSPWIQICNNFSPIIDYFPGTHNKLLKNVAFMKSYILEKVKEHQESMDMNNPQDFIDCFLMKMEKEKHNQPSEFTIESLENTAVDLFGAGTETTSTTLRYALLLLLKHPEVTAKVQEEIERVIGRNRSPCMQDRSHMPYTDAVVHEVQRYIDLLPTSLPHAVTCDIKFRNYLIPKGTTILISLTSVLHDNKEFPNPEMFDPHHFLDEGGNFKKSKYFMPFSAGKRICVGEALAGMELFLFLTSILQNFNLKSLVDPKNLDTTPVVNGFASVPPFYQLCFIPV", "experiment": "reversible cytochrome P450 inhibition", "assay_type": "in vitro ADME", "procedure,_shortened": "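Reversible inhibition of human CYP isoforms tested with isoform-specific probe substrates. Time-dependent (mechanism-based) inhibition was also assessed.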"}, "[2]": {"target": "P. cynomolgi DHODH (Plasmodium cynomolgi, UniProt K6UE05)", "sequence (K6UE05 1-385)": "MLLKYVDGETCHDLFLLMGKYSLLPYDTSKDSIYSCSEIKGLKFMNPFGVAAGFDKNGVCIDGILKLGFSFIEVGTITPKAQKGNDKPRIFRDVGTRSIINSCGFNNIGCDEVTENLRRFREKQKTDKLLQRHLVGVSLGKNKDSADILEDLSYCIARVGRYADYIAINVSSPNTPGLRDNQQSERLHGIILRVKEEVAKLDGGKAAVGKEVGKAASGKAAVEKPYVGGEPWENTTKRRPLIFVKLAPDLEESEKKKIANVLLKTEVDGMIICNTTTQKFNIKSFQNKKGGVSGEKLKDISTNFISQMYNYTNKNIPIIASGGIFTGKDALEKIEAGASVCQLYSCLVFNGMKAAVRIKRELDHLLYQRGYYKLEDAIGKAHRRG", "experiment": "DHODH inhibition, DCIP-based assay", "assay_type": "biochemical"}, "[3]": {"experiment": "metabolic stability in liver microsomes", "assay_type": "in vitro ADME", "details": "mouse"}, "[4]": {"target": "hERG channel (Homo sapiens, UniProt Q12809)", "sequence (Q12809 whole entry)": "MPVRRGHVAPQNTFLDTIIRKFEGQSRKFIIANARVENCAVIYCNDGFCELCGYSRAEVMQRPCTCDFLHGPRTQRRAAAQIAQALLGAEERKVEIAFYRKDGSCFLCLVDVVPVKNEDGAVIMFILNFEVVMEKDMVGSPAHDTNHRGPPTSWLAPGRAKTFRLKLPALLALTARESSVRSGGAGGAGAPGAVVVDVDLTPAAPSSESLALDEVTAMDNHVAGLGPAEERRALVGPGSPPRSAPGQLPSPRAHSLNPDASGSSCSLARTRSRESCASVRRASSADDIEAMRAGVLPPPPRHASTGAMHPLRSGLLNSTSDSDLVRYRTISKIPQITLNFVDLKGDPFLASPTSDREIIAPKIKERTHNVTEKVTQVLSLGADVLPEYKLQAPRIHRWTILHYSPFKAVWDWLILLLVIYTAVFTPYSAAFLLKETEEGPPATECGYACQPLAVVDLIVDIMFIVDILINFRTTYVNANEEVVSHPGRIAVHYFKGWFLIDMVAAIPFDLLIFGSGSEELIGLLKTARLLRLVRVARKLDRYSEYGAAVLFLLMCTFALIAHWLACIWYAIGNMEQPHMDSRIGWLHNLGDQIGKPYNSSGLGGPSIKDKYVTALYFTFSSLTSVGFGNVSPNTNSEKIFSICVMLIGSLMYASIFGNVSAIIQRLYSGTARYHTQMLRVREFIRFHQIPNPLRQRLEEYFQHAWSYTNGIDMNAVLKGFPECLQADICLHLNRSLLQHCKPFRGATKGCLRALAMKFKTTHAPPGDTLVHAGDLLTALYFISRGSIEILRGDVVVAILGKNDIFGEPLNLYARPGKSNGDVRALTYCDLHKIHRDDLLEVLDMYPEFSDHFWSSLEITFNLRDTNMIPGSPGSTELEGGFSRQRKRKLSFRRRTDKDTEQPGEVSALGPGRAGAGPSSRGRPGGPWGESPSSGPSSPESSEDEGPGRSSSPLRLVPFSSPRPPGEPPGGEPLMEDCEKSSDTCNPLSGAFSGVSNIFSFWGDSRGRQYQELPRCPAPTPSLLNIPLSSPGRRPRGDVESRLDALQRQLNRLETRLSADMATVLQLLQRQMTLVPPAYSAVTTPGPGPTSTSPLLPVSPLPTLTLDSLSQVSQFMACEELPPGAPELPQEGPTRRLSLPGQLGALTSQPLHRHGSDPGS", "experiment": "hERG channel patch clamp", "assay_type": "cell-based", "details": "for IC50: hERG IC50, partial dose response curve", "procedure,_shortened": "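hERG current measured by IonWorks automated patch-clamp electrophysiology at a contract lab. Top concentration tested was 33 μM.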"}, "[5]": {"tested_on": "P. falciparum 3D7", "experiment": "whole cell P. falciparum 3D7 blood stage 72 h assay, albumax media", "assay_type": "cell-based", "details": "for EC50: Plasmodium falciparum, 3D7, 72 h"}, "[6]": {"target": "Rat DHODH (Rattus norvegicus, UniProt Q63707)", "sequence (Q63707 whole entry)": "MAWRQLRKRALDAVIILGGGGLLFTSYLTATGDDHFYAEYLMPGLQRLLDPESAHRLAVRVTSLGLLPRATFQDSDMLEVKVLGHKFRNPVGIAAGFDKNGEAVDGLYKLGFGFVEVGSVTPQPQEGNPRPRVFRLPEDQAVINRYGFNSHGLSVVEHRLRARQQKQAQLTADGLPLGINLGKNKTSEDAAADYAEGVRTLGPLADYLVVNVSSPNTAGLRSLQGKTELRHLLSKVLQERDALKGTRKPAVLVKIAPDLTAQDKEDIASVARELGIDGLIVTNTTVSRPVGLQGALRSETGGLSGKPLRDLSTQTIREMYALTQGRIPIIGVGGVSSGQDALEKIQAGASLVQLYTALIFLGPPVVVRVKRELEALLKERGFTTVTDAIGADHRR", "experiment": "DHODH inhibition, DCIP-based assay", "assay_type": "biochemical"}, "[7]": {"tested_on": "P. falciparum field isolates", "experiment": "ex vivo 48 h schizont maturation assay", "assay_type": "cell-based", "details": "Plasmodium falciparum, read-out: unbound EC50", "procedure,_shortened": "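Field isolates came from patients at malaria clinics in Timika, Papua, Indonesia, and were tested in a 48 h schizont maturation assay adapted from the WHO microtest at 2% hematocrit. P. falciparum was run in RPMI 1640 with 10% AB+ human serum. P. vivax was run in McCoy's 5A with 20% AB+ human serum.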"}, "[8]": {"target": "Human DHODH (Homo sapiens, UniProt Q02127)", "sequence (Q02127 whole entry)": "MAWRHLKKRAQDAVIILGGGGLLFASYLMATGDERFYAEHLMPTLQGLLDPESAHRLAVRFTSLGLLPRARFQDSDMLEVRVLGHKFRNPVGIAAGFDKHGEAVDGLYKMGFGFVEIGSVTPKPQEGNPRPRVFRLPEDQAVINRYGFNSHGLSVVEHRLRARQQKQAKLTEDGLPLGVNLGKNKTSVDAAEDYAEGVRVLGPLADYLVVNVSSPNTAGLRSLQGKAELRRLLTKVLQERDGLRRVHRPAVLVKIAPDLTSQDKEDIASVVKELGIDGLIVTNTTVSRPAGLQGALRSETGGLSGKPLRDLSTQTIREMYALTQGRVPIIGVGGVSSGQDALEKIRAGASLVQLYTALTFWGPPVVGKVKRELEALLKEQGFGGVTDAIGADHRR", "experiment": "DHODH inhibition, DCIP-based assay", "assay_type": "biochemical"}, "[9]": {"experiment": "human pharmacokinetic and dose predictions", "procedure,_shortened": "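Human PK was predicted by PBPK modelling from human liver microsome clearance. Allometric scaling of unbound clearance after IV dosing in mouse, rat and dog served as a comparison. Half-life was derived from predicted clearance and Vss. A plasma profile was simulated for a single 200 mg oral dose in the fasted state.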"}, "[10]": {"experiment": "rat 7-day exploratory toxicity study", "assay_type": "in vivo", "details": "rat 7-day exploratory toxicity study (data not shown)"}, "[11]": {"target": "P. berghei DHODH (PbDHODH) (Plasmodium berghei, UniProt A0A509AEH5)", "sequence (A0A509AEH5 132-517)": "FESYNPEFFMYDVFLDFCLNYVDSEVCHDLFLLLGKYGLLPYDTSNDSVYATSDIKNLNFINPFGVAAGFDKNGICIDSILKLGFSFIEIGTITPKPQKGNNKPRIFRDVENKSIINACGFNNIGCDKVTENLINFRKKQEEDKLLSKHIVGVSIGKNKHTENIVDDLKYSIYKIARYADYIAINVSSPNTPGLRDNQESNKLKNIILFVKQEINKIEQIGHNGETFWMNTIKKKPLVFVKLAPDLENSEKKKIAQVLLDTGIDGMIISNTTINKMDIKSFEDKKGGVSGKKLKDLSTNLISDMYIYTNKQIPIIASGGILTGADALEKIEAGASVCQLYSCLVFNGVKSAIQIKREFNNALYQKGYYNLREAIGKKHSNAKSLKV", "experiment": "DHODH inhibition, DCIP-based assay", "assay_type": "biochemical"}, "[12]": {"target": "Dog DHODH (Canis lupus familiaris, UniProt A0A8I3MWX2)", "sequence (A0A8I3MWX2 1-406)": "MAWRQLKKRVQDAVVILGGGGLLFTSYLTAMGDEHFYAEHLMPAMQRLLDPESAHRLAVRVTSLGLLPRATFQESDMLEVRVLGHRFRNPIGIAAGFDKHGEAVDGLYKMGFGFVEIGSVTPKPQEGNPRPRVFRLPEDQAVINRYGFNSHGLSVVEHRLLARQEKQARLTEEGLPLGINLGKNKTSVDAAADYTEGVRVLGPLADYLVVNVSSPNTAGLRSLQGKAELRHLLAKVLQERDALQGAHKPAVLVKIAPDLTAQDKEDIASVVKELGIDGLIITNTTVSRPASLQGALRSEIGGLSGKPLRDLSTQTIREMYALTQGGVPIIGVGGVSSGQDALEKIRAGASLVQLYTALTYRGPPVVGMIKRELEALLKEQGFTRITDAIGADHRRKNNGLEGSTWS", "experiment": "DHODH inhibition, DCIP-based assay", "assay_type": "biochemical"}, "[13]": {"target": "Mouse DHODH (Mus musculus, UniProt O35435)", "sequence (O35435 whole entry)": "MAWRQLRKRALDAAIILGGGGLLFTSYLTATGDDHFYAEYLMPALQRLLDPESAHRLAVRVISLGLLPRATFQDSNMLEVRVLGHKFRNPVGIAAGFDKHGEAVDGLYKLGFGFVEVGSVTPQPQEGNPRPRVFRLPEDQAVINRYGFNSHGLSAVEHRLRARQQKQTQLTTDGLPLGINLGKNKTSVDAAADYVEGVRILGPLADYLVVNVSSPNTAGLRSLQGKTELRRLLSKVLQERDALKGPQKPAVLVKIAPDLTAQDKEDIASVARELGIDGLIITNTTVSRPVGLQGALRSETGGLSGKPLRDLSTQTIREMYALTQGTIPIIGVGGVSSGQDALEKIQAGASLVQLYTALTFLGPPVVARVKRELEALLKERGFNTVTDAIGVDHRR", "experiment": "DHODH inhibition, DCIP-based assay", "assay_type": "biochemical"}}, "note": "Several values for one entry are separate records, joined by “and”; a condition that tells them apart may be missing. Equal values may be shown once. Read-outs that look alike come from different tables or passages of the source.", "data": [{"smiles": "Cc1cc(Nc2ccc(C(F)(F)F)nc2)n2nc(C(C)(F)F)nc2n1", "note": "[DSM421, 2-(1,1-Difluoroethyl)-5-methyl-N-(6-(trifluoromethyl)pyridin-3-yl)-[1,2,4]triazolo[1,5-a]pyrimidin-7-amine]", "values": [{"measurement": "inhibition at 20 µM", "setting": "[1]", "value": 22, "unit": "%"}, {"measurement": "IC50", "setting": "[2]", "value": 0.012, "unit": "µM"}, {"measurement": "microsomal CLint at 1 μM", "setting": "[3]", "value": "< 7", "unit": "µL/min/mg"}, {"measurement": "concentration giving 20% hERG inhibition", "setting": "[4]", "value": "~ 10 μM and 3.6 μg/mL"}, {"measurement": "IC50", "setting": "[4]", "value": 26.2, "unit": "µM"}, {"measurement": "IC50", "setting": "[4]; maximum concentration 33 μM", "value": 26.2, "unit": "µM"}, {"measurement": "fold less potent than DSM265 against P. falciparum 3D7 parasites", "setting": "[5]", "value": 3, "unit": "fold"}, {"measurement": "fold lower intrinsic potency than DSM265 based on unbound concentrations", "setting": "[5]; 48 and 72 h in vitro assays", "value": 10, "unit": "fold"}, {"measurement": "EC50", "setting": "[5]; read-out: Pf3D7 EC50", "value": 0.014, "unit": "µM"}, {"measurement": "EC50", "setting": "[5]; read-out: unbound EC50", "value": 0.007, "unit": "µM"}, {"measurement": "IC50", "setting": "[6]", "value": 22, "unit": "µM"}, {"measurement": "fold reduction of inhibitory activity in comparison to DSM265", "setting": "[6]; rodent (rat) enzyme", "value": 10, "unit": "fold"}, {"measurement": "EC50", "setting": "[7]", "value": 0.023, "unit": "µM"}, {"measurement": "IC50", "setting": "[8]", "value": "> 100", "unit": "µM"}, {"measurement": "predicted unbound human clearance", "setting": "[9]; allometric scaling of mice, rats and dogs IV unbound clearance", "value": 2.2, "unit": "mL/min/kg"}, {"measurement": "estimated human half-life", "setting": "[9]; human", "value": "~ 78 h"}, {"measurement": "half-life", "setting": "[9]; human, plasma, estimated human half-life", "value": 78, "unit": "h"}, {"measurement": "tolerability", "setting": "[10]", "value": "well tolerated"}, {"measurement": "IC50", "setting": "[11]", "value": 5, "unit": "µM"}, {"measurement": "fold less active against PbDHODH than PfDHODH", "setting": "[11]", "value": 100, "unit": "fold"}, {"measurement": "IC50", "setting": "[12]", "value": 35, "unit": "µM"}, {"measurement": "fold reduction of inhibitory activity in comparison to DSM265", "setting": "[12]; dog enzyme", "value": 2.2, "unit": "fold"}, {"measurement": "IC50", "setting": "[13]", "value": 18, "unit": "µM"}, {"measurement": "fold reduction of inhibitory activity in comparison to DSM265", "setting": "[13]; rodent (mouse) enzyme", "value": 10, "unit": "fold"}]}]}
